# Measured values taken from ChEMBL document CHEMBL1146021, “Calcium channel antagonists discovered by a multidisciplinary approach” (J Med Chem, 2006).
# Activity calls are given as the source filed them.
# Key:
# [1] = species on record: Cavia porcellus; experiment: Vasorelaxant activity assessed as inhibition of calcium-induced contraction of potassium ion-depolarized guinea pig aortic strips at 100 uM; format: functional, Aorta; set-up: scale not given: the % may be the effect or the level left
# Method in brief: (§1)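 Helicoidal guinea-pig aortic strips in aerated PSS at 35 °C, contracted with 80 mM KCl (K+ substituted for Na+). At plateau (about 45 min), compounds added cumulatively at 0.1-500 μM in DMSO vehicle. Relaxation measured isometrically. IC50 by Probit analysis, n = 6-8.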
# [2] = species on record: Cavia porcellus; experiment: Negative inotropic activity in guinea pig left atrium at 500 uM; format: functional, Cardiac atrium
# [3] = species on record: Cavia porcellus; experiment: Negative chronotropic activity in guinea pig right atrium at 100 uM; format: functional, Cardiac atrium; conditions: in the assay text read “50 uM” for “100 uM”
# Method in brief: (§2)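 Spontaneously beating guinea-pig right atria in PSS, 35 °C, pH 7.4, 95% O2/5% CO2. Cumulative concentrations 0.01-100 μM in DMSO (≤0.3% in bath), each to steady state. Rate decrease taken as percent of control (pretreatment 170-195 beats/min), n = 6-8. EC30 by Probit analysis.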
# [4] = species on record: Cavia porcellus; experiment: Negative inotropic activity in guinea pig left atrium; format: functional; conditions: Cardiac atrium
# Method in brief: (§3)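 Guinea-pig left atria driven at 1 Hz (0.6-0.8 ms pulses, about 50% threshold voltage) in PSS, 35 °C, pH 7.4, 95% O2/5% CO2. Isometric tension recorded. Cumulative concentrations 0.01-100 μM in DMSO (≤0.3%), each to steady state. Percent decrease in developed tension, n = 4-6. EC50 by Probit analysis.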
# [5] = species on record: Cavia porcellus; experiment: Negative chronotropic activity in guinea pig right atrium at 10 uM; format: functional, Cardiac atrium; method in brief: as §2
# [6] = species on record: Cavia porcellus; experiment: Negative chronotropic activity in guinea pig right atrium at 500 uM; format: functional, Cardiac atrium
# [7] = species on record: Cavia porcellus; experiment: Negative inotropic activity in guinea pig left atrium at 50 uM; format: functional, Cardiac atrium; method in brief: as §3
# [8] = species on record: Cavia porcellus; experiment: Negative chronotropic activity in guinea pig right atrium at 50 uM; format: functional, Cardiac atrium; method in brief: as §2
# [9] = species on record: Cavia porcellus; experiment: Negative chronotropic activity in guinea pig right atrium at 5 uM; format: functional, Cardiac atrium; method in brief: as §2
# [10] = species on record: Cavia porcellus; experiment: Cardiac activity in guinea pig heart measured as decrease in heart rate at 1 uM by ECG relative to control; format: functional; set-up: scale not given: the % may be the effect or the level left
# Method in brief: (§4)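 Langendorff-perfused isolated hearts from female guinea-pigs (300-400 g). Compounds given cumulatively at 0.001-1 μM, each step held to steady state (about 30 min). Read-outs: surface ECG (PR interval, heart rate), intraventricular balloon +(dP/dt)max and coronary perfusion pressure. Results given as percent change from basal at 1 μM, mean ± SEM.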
# [11] = species on record: Cavia porcellus; experiment: Cardiac activity in guinea pig heart measured as decrease in left ventricular pressure at 1 uM relative to control; format: functional; set-up: scale not given: the % may be the effect or the level left; method in brief: as §4
# [12] = species on record: Cavia porcellus; experiment: Antagonist activity against calcium channel assessed as inhibition of calcium-induced contraction of potassium ion-depolarized guinea pig ileum longitudinal smooth muscle at 100 uM; format: functional; set-up: scale not given: the % may be the effect or the level left
# Method in brief: (§5)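 Guinea-pig ileum longitudinal smooth muscle segments (2 cm) held at 300-400 mg resting tension, 37 °C, in oxygenated (100% O2) Hepes-buffered PSS at pH 7.4. Isometric contraction recorded. Inhibition expressed as percentage of control. Probit log concentration–response analysis, n = 6-8.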
# [13] = species on record: Cavia porcellus; experiment: Negative inotropic activity in guinea pig left atrium at 1 uM; format: functional, Cardiac atrium; method in brief: as §3
# [14] = species on record: Cavia porcellus; experiment: Cardiac activity in guinea pig heart measured as decrease in coronary perfusion pressure at 1 uM relative to control; format: functional; set-up: scale not given: the % may be the effect or the level left; method in brief: as §4
# [15] = species on record: Cavia porcellus; experiment: Antagonist activity against calcium channel assessed as inhibition of carbachol-induced tonic contraction of guinea pig ileum longitudinal smooth muscle; format: functional
# Method in brief: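 Guinea-pig ileum longitudinal smooth muscle segments (2 cm), 300-400 mg resting tension, 37 °C, oxygenated Hepes-buffered PSS at pH 7.4, equilibrated 1 h. Two control carbachol curves run 30 min apart. Test agent (10 μM) added 30 min before the carbachol curve. Isometric inhibition expressed as percent of control.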
# [16] = species on record: Cavia porcellus; experiment: Negative inotropic activity in guinea pig left ventricular papillary muscle at 500 uM; format: functional, Muscle tissue
# [17] = species on record: Cavia porcellus; experiment: Cardiac activity in guinea pig heart measured as prolongation of atrioventricular conduction time at 1 uM relative to control; format: functional; method in brief: as §4
# [18] = species on record: Cavia porcellus; experiment: Vasorelaxant activity assessed as inhibition of calcium-induced contraction of potassium ion-depolarized guinea pig aortic strips at 50 uM; format: functional, Aorta; set-up: scale not given: the % may be the effect or the level left; method in brief: as §1
# [19] = species on record: Cavia porcellus; experiment: Negative inotropic activity in guinea pig left atrium at 10 uM; format: functional, Cardiac atrium; method in brief: as §3
# [20] = species on record: Cavia porcellus; experiment: Vasorelaxant activity assessed as inhibition of calcium-induced contraction of potassium ion-depolarized guinea pig aortic strips; format: functional; conditions: Aorta; method in brief: as §1
# [21] = species on record: Cavia porcellus; experiment: Antagonist activity against calcium channel assessed as inhibition of calcium-induced contraction of potassium ion-depolarized guinea pig ileum longitudinal smooth muscle; format: functional; method in brief: as §5
# [22] = species on record: Cavia porcellus; experiment: Negative chronotropic activity in guinea pig right atrium; format: functional; conditions: Cardiac atrium; method in brief: as §2
# [23] = species on record: Cavia porcellus; experiment: Negative inotropic activity in guinea pig left ventricular papillary muscle; format: functional; conditions: Muscle tissue
# [24] = species on record: Cavia porcellus; experiment: Negative inotropic activity in guinea pig left ventricular papillary muscle at 10 uM; format: functional, Muscle tissue
# [25] = species on record: Cavia porcellus; experiment: Antagonist activity against calcium channel assessed as inhibition of calcium-induced contraction of potassium ion-depolarized guinea pig ileum longitudinal smooth muscle at 1 uM; format: functional; set-up: scale not given: the % may be the effect or the level left; method in brief: as §5
# [26] = species on record: Cavia porcellus; experiment: Negative inotropic activity in guinea pig left atrium at 5 uM; format: functional, Cardiac atrium; method in brief: as §3
# [27] = species on record: Cavia porcellus; experiment: Antagonist activity against calcium channel assessed as inhibition of calcium-induced contraction of potassium ion-depolarized guinea pig ileum longitudinal smooth muscle at 10 uM; format: functional; set-up: scale not given: the % may be the effect or the level left; method in brief: as §5
# [28] = target: Voltage-dependent L-type calcium channel subunit alpha-1C (Rattus norvegicus, UniProt P22002); experiment: Inhibition of [3H]diltiazem binding to Sprague-Dawley rat cardiomyocytes at 10 nM relative to control; conditions: read-out: Activity
# Method in brief: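 Cardiomyocytes from male Sprague-Dawley rats, isolated by Langendorff perfusion and stored frozen (200 μg per tube). Incubated with 5 nM [3H]diltiazem and test ligand (0.1 nM-100 μM) in 50 mM Tris pH 7.4, 25 °C, 90 min. Bound ligand separated by filtration. Nonspecific binding with 100 μM diltiazem. Triplicates. pIC50 from sigmoidal fit; Ki by Cheng-Prusoff.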
# [29] = species on record: Cavia porcellus; experiment: Cardiac activity in guinea pig heart measured as increase in coronary perfusion pressure at 1 uM relative to control; format: functional; method in brief: as §4
# Chain of Voltage-dependent L-type calcium channel subunit alpha-1C (P22002 whole entry, the tested form may be a part): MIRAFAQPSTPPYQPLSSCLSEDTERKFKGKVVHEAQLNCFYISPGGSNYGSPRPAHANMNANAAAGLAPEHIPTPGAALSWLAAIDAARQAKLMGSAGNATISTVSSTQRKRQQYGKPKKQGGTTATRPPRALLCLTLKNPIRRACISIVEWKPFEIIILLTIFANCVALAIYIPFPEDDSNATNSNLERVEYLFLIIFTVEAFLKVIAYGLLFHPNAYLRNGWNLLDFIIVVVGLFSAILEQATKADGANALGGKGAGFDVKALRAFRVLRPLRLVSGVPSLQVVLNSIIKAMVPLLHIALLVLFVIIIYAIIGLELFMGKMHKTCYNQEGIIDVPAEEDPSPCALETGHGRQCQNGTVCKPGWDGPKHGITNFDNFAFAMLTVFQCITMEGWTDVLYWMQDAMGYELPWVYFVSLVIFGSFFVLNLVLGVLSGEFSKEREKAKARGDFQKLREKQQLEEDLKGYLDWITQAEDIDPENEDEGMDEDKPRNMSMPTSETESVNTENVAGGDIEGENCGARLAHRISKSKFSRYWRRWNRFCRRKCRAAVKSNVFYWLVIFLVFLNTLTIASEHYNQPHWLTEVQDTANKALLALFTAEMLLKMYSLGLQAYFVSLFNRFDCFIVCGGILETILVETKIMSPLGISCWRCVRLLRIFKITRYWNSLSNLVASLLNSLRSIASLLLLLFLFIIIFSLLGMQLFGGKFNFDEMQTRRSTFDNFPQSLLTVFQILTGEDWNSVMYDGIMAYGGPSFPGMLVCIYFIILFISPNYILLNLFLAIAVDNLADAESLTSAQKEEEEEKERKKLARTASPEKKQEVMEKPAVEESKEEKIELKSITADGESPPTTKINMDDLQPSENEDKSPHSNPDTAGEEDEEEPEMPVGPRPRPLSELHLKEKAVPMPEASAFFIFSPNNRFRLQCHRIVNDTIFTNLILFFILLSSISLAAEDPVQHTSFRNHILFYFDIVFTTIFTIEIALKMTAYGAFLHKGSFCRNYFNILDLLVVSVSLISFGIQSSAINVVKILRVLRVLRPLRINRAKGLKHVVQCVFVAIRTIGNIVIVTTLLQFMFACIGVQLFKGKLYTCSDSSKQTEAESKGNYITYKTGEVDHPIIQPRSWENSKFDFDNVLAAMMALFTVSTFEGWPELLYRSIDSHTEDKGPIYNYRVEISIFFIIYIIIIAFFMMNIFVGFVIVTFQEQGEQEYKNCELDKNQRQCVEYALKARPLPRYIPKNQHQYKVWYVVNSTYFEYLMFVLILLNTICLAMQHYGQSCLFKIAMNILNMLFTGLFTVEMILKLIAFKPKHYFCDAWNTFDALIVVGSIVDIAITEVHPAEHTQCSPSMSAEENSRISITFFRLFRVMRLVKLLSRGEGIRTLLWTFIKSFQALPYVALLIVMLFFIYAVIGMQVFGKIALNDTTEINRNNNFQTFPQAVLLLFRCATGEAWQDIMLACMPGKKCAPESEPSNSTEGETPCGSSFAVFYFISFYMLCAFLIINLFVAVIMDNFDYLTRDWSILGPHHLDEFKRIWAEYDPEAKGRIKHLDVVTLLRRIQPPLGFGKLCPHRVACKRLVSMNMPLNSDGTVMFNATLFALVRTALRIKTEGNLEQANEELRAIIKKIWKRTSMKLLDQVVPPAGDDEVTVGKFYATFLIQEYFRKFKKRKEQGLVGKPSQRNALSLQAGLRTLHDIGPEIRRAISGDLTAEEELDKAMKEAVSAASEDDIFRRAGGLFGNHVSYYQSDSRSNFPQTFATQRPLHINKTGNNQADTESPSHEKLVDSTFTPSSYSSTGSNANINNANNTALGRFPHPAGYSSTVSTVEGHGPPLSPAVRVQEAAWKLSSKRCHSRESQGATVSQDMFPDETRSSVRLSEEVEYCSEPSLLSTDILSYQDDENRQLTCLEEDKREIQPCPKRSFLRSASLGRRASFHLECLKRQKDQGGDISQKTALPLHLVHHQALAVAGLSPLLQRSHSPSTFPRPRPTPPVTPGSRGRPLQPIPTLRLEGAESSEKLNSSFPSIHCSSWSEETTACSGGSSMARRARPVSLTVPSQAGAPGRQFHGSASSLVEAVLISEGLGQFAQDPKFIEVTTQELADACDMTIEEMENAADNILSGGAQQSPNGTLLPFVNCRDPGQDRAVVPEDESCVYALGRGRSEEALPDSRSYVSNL
smiles,measurement,setting,value
COC(=O)c1ccccc1-n1cccc1C(=O)C(Cl)(Cl)Cl,Activity,[1],20%
same,Activity,[2],76%
same,Activity,[3],33%
same,EC50,[4],3910 nM
COC(=O)[C@H]1SCCN1S(=O)(=O)c1ccc(Cl)cc1,Activity,[1],29%
same,Activity,[2],92%
same,Activity,[5],2%
same,EC50,[4],1000 nM
O=S(=O)(c1ccc(Cl)cc1)N(Cc1ccsc1)S(=O)(=O)c1ccc(Cl)cc1,Activity,[6],7%
same,Activity,[1],9%
same,Activity,[2],71%
same,EC50,[4],2550 nM
O=S(=O)(c1ccc(Br)cc1)N1CCCCCC1,Activity,[1],33%
same,EC50,[4],360 nM
same,Activity,[7],91%
same,Activity,[8],4%
O=C(c1ccccn1)c1conc1-c1c(Cl)cccc1Cl,Activity,[1],25%
same,Activity,[9],21%
same,EC50,[4],990 nM
same,Activity,[7],81%
CCOC1(c2ccc(Br)cc2)SC=C(C)n2c1noc2=O (configuration not stated),Activity,[1],19%
same,Activity,[10],14%
same,Activity,[11],3%
same,Activity,[12],3%
same,Activity,[13],77%
same,Activity,[3],5%
same,EC50,[4],40 nM
same,Activity,[14],9%
same,IC50,[15],40000 nM
same,Activity,[16],2%
same,Activity,[17],32%
O=C(O)[C@@H]1CCCN1S(=O)(=O)c1ccccc1,Activity,[9],22%
same,EC50,[4],910 nM
same,Activity,[18],3%
same,Activity,[7],66%
CSC1=NCCCN1S(=O)(=O)c1ccc(Cl)cc1,Activity,[1],57%
same,Activity,[19],92%
same,Activity,[5],5%
same,EC50,[4],1330 nM
same,IC50,[20],25100 nM
COc1ccc([C@@H]2Sc3ccccc3N(CCN(C)C)C(=O)[C@@H]2OC(C)=O)cc1 [DILTIAZEM],EC50,[21],110 nM
same,EC30,[22],70 nM
same,Activity,[1],88%
same,Activity,[10],25%
same,Activity,[11],59%
same,Activity,[9],94%
same,Activity,[19],78%
same,EC50,[23],1610 nM
same,Activity,[14],51%
same,IC50,[15],480 nM
same,Activity,[24],82%
same,Activity,[25],98%
same,Activity,[17],34%
CCO[C@]1(c2ccc(Br)cc2)SC=C(C)n2c1noc2=O,Activity,[1],11%
same,Activity,[13],58%
same,Activity,[5],16%
same,EC50,[4],70 nM
O=S(=O)(c1ccc(Cl)cc1)N1CCC[C@@H]1c1cccs1,EC50,[21],1180 nM
same,Activity,[1],74%
same,Activity,[26],84%
same,Activity,[10],inactive
same,Activity,[11],6%
same,Activity,[5],4%
same,EC50,[4],310 nM
same,EC50,[23],1380 nM
same,Activity,[27],90%
same,inhibition at 0.01 µM,[28],-24.8%
same,IC50,[15],8210 nM
same,Activity,[29],17%
same,Activity,[24],93%
same,IC50,[20],5620 nM
same,Activity,[17],20%
